Measurements taken from ChEMBL document CHEMBL4196182, “Hexaricins, Pradimicin-like Polyketides from a Marine Sediment-Derived Streptosporangium sp. and Their Antioxidant Effects” (J Nat Prod, 2018).
pEC50: −log10 of the molar value.

How the values were obtained:
Format in all cases: functional
[1] = Antioxidant activity assessed as DPPH radical scavenging activity incubated for 30 mins by UV/visible spectrophotometric analysis
Method in brief: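 Test samples in MeOH at 1.875−120 μg/mL reacted with DPPH in MeOH (negative control DPPH 0.1 mM). Absorbance read at 517 nm; scavenging % computed against the DPPH-only control, correcting for sample absorbance without DPPH. EC50 is the concentration giving 50% scavenging. Independent repeats at least three times, reported as mean ± standard deviation.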

[2] = Antioxidant activity assessed as hydroxyl radical scavenging activity incubated for 10 mins in presence of salicylic acid
Method in brief: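 Modified Smirnoff method. Equal volumes of sample in MeOH, FeSO4 (6 mM) and ethanolic salicylic acid (6 mM), then H2O2 (6 mM), giving final sample levels of 0.2−1 mg/mL. Held 10 min at room temperature, then read at 510 nm. Scavenging % uses blanks with and without H2O2 against the negative control. EC50 taken at 50% scavenging. Repeated at least three times, mean ± standard deviation.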

[3] = Antioxidant activity assessed as superoxide anion radical scavenging activity incubated for 20 mins measured every 30 secs for 5 mins in presence of pyrogallol

Row | Structure (SMILES) | pEC50 [1] | pEC50 [2] | pEC50 [3]
1 | COc1c2c(c(O)c3c1[C@H](O)Cc1cc(CC(C)=O)c(C(=O)O)c(O)c1-3)C(=O)c1cccc(O)c1C2=O | 4.60 | 3.08 | 3.17
2 | COc1c2c(c(O)c3c1C(=O)c1c(O)cccc1C3=O)-c1c(cc3c(c1O)C(=O)O[C@H](C)C3)CC2 | 4.38 | 2.82 | 2.96
3 | COc1c2c(c(O)c3c1C(=O)c1c(O)cccc1C3=O)-c1c(cc3c(c1O)C(=O)OC(C)(OC)C3)CC2 (centres undefined) | 5.57 | 3.28 | 3.86
4 | CC(C)(C)c1cc(O)ccc1O [E319] | 5.00 | 2.72 | 3.32
5 | COc1c2c(c(O)c3c1[C@H](O)Cc1cc4c(c(O)c1-3)C(=O)O[C@H](C)C4)C(=O)c1cccc(O)c1C2=O | 4.68 | 3.14 | 3.23
6 | COc1c2c(c(O)c3c1[C@H](OC(=O)C(C)C)Cc1cc4c(c(O)c1-3)C(=O)O[C@H](C)C4)C(=O)c1cccc(O)c1C2=O | 4.52 | 3.09 | 3.13
7 | COc1c2c(c(O)c3c1C(=O)c1c(O)cccc1C3=O)-c1c(cc3c(c1O)C(=O)OC(C)(O)C3)CC2 (centres undefined) | 5.54 | 3.21 | 4.08
8 | CCC(=O)O[C@@H]1Cc2cc3c(c(O)c2-c2c(O)c4c(c(OC)c21)C(=O)c1c(O)cccc1C4=O)C(=O)O[C@H](C)C3 | 4.52 | 3.08 | 3.12
